# Tested on: U2OS
# Assay: Multiplex assay against U2OS
# Format: toxicity, cell-based
# Details: human
# How it was run: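 Cells stained live at seeding with Hoechst33342, BioTracker Green Microtubule Cytoskeleton Dye, MitoTracker Red and Annexin V Alexa Fluor 680 were imaged on a CQ1 microscope at 37°C and 5% CO2 after compound addition. Their classification by CellPathfinder machine-learning gating ran from Hoechst high-intensity objects versus normal cells, to healthy, pyknosed or fragmented nuclei among normal cells, to mitotic or apoptotic among pyknosed cells. Tubulin, mitochondrial-mass and membrane-permeability phenotypes are per cents of healthy-nucleus cells.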
# [1] = 12 h, 1 µM, compound concentration 1 uM, replicate 1
# [2] = 12 h, 1 µM, compound concentration 1 uM, replicate 2
# [3] = 12 h, 10 µM, compound concentration 10 uM, replicate 1
# [4] = 12 h, 10 µM, compound concentration 10 uM, replicate 2
# [5] = 24 h, 1 µM, compound concentration 1 uM, replicate 1
# [6] = 24 h, 1 µM, compound concentration 1 uM, replicate 2
# [7] = 24 h, 10 µM, compound concentration 10 uM, replicate 1
# [8] = 24 h, 10 µM, compound concentration 10 uM, replicate 2
# [9] = 48 h, 1 µM, compound concentration 1 uM, replicate 1
# [10] = 48 h, 1 µM, compound concentration 1 uM, replicate 2
# [11] = 48 h, 10 µM, compound concentration 10 uM, replicate 1
# [12] = 48 h, 10 µM, compound concentration 10 uM, replicate 2
structure (smiles),measurement,setting,value
CC(C)NCC(O)COc1ccc(CCOCC2CC2)cc1.Cl (configuration not stated) [BETAXOLOL HYDROCHLORIDE],Population Apoptotic (%),[1],60%
same,Population Fragmented Nuclei (%),[1],9%
same,Population Healthy Nuclei (%),[1],84%
same,Population Hoechst High Intensity Objects (%),[1],8%
same,Population Mitochondria Different-Phenotype (%),[1],14%
same,Population Mitotic Cells (%),[1],40%
same,Population Normal (%),[1],92%
same,Population Pyknosed Nuclei (%),[1],6%
same,Population Tubulin-Different-Phenotype (%),[1],12%
same,Total Cell Count,[1],175
same,Population Apoptotic (%),[2],100%
same,Population Fragmented Nuclei (%),[2],2%
same,Population Healthy Nuclei (%),[2],95%
same,Population Hoechst High Intensity Objects (%),[2],16%
same,Population Membrane Permeable-Phenotype (%),[2],6%
same,Population Mitochondria Different-Phenotype (%),[2],2%
same,Population Mitotic Cells (%),[2],0%
same,Population Normal (%),[2],83%
same,Population Pyknosed Nuclei (%),[2],2%
same,Population Tubulin-Different-Phenotype (%),[2],9%
same,Total Cell Count,[2],55
same,Population Apoptotic (%),[3],52%
same,Population Fragmented Nuclei (%),[3],14%
same,Population Healthy Nuclei (%),[3],69%
same,Population Hoechst High Intensity Objects (%),[3],5%
same,Population Membrane Permeable-Phenotype (%),[3],2%
same,Population Mitochondria Different-Phenotype (%),[3],64%
same,Population Mitotic Cells (%),[3],47%
same,Population Normal (%),[3],94%
same,Population Pyknosed Nuclei (%),[3],16%
same,Population Tubulin-Different-Phenotype (%),[3],53%
same,Total Cell Count,[3],124
same,Population Apoptotic (%),[4],23%
same,Population Fragmented Nuclei (%),[4],9%
same,Population Healthy Nuclei (%),[4],77%
same,Population Hoechst High Intensity Objects (%),[4],7%
same,Population Membrane Permeable-Phenotype (%),[4],5%
same,Population Mitochondria Different-Phenotype (%),[4],72%
same,Population Mitotic Cells (%),[4],76%
same,Population Normal (%),[4],92%
same,Population Pyknosed Nuclei (%),[4],13%
same,Population Tubulin-Different-Phenotype (%),[4],49%
same,Total Cell Count,[4],107
same,Population Apoptotic (%),[5],28%
same,Population Fragmented Nuclei (%),[5],8%
same,Population Healthy Nuclei (%),[5],83%
same,Population Membrane Permeable-Phenotype (%),[5],3%
same,Population Mitochondria Different-Phenotype (%),[5],10%
same,Population Mitotic Cells (%),[5],71%
same,Population Pyknosed Nuclei (%),[5],7%
same,Population Tubulin-Different-Phenotype (%),[5],8%
same,Total Cell Count,[5],202
same,Population Apoptotic (%),[6],33%
same,Population Fragmented Nuclei (%),[6],3%
same,Population Healthy Nuclei (%),[6],85%
same,Population Hoechst High Intensity Objects (%),[6],5%
same,Population Membrane Permeable-Phenotype (%),[6],4%
same,Population Mitochondria Different-Phenotype (%),[6],6%
same,Population Mitotic Cells (%),[6],66%
same,Population Normal (%),[6],94%
same,Population Pyknosed Nuclei (%),[6],10%
same,Population Tubulin-Different-Phenotype (%),[6],2%
same,Total Cell Count,[6],59
same,Population Apoptotic (%),[7],57%
same,Population Fragmented Nuclei (%),[7],13%
same,Population Healthy Nuclei (%),[7],70%
same,Population Hoechst High Intensity Objects (%),[7],6%
same,Population Membrane Permeable-Phenotype (%),[7],7%
same,Population Mitochondria Different-Phenotype (%),[7],59%
same,Population Mitotic Cells (%),[7],42%
same,Population Normal (%),[7],93%
same,Population Pyknosed Nuclei (%),[7],16%
same,Population Tubulin-Different-Phenotype (%),[7],31%
same,Total Cell Count,[7],139
same,Population Apoptotic (%),[8],40%
same,Population Fragmented Nuclei (%),[8],7%
same,Population Healthy Nuclei (%),[8],78%
same,Population Hoechst High Intensity Objects (%),[8],5%
same,Population Membrane Permeable-Phenotype (%),[8],5%
same,Population Mitochondria Different-Phenotype (%),[8],78%
same,Population Mitotic Cells (%),[8],60%
same,Population Normal (%),[8],94%
same,Population Pyknosed Nuclei (%),[8],15%
same,Population Tubulin-Different-Phenotype (%),[8],46%
same,Total Cell Count,[8],106
same,Population Apoptotic (%),[9],25%
same,Population Fragmented Nuclei (%),[9],8%
same,Population Healthy Nuclei (%),[9],81%
same,Population Membrane Permeable-Phenotype (%),[9],2%
same,Population Mitochondria Different-Phenotype (%),[9],7%
same,Population Mitotic Cells (%),[9],74%
same,Population Pyknosed Nuclei (%),[9],10%
same,Population Tubulin-Different-Phenotype (%),[9],6%
same,Total Cell Count,[9],296
same,Population Apoptotic (%),[10],50%
same,Population Fragmented Nuclei (%),[10],9%
same,Population Healthy Nuclei (%),[10],80%
same,Population Hoechst High Intensity Objects (%),[10],3%
same,Population Membrane Permeable-Phenotype (%),[10],5%
same,Population Mitochondria Different-Phenotype (%),[10],16%
same,Population Mitotic Cells (%),[10],50%
same,Population Normal (%),[10],96%
same,Population Pyknosed Nuclei (%),[10],9%
same,Population Tubulin-Different-Phenotype (%),[10],10%
same,Total Cell Count,[10],87
same,Population Apoptotic (%),[11],52%
same,Population Fragmented Nuclei (%),[11],19%
same,Population Healthy Nuclei (%),[11],68%
same,Population Hoechst High Intensity Objects (%),[11],4%
same,Population Membrane Permeable-Phenotype (%),[11],3%
same,Population Mitochondria Different-Phenotype (%),[11],34%
same,Population Mitotic Cells (%),[11],47%
same,Population Normal (%),[11],95%
same,Population Pyknosed Nuclei (%),[11],12%
same,Population Tubulin-Different-Phenotype (%),[11],21%
same,Total Cell Count,[11],200
same,Population Apoptotic (%),[12],54%
same,Population Fragmented Nuclei (%),[12],9%
same,Population Healthy Nuclei (%),[12],75%
same,Population Hoechst High Intensity Objects (%),[12],5%
same,Population Membrane Permeable-Phenotype (%),[12],9%
same,Population Mitochondria Different-Phenotype (%),[12],50%
same,Population Mitotic Cells (%),[12],45%
same,Population Normal (%),[12],94%
same,Population Pyknosed Nuclei (%),[12],15%
same,Population Tubulin-Different-Phenotype (%),[12],25%
same,Total Cell Count,[12],152
